# Tests used:
# Assay type in all cases: functional, Rattus norvegicus
# [1] = Percentage survived cells of LA7 cell line done for 6 hr with compound (21.3 uM) in trypan blue exclusion dye test
# Summary of the method: (§1)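 LA7 rat mammary adenocarcinoma cells grown in DMEM with 10% FCS, penicillin/streptomycin, insulin and hydrocortisone (50 ng/mL each). Exposed 6 h to DMPC/cationic amphiphile liposomes (1/1; doubled amphiphile for single-headgroup surfactant), concentrations 425 μM to 8.5 μM; medium then replaced. Viability by Trypan blue exclusion 24 h later, counting unstained cells. Duplicates, at least five times; typical experiment shown.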
# [2] = Percentage survived cells of LA7 cell line done for 6 hr with compound (42.5 uM) in trypan blue exclusion dye test; summary of the method: as §1
# [3] = Percentage survived cells of LA7 cell line done for 6 hr with compound (8.5 uM) in trypan blue exclusion dye test; summary of the method: as §1
# [4] = Percentage survived cells of LA7 cell line done for 6 hr with compound (85 uM) in trypan blue exclusion dye test; summary of the method: as §1
# [5] = Percentage survived cells of LA7 cell line done for 6 hr with compound (213 uM) in trypan blue exclusion dye test; summary of the method: as §1
Compound,Survival [1] [%],Survival [2] [%],Survival [3] [%],Survival [4] [%],Survival [5] [%]
CCCCCCCCCCCCCCCC[N+](C)(C)C[C@H](OC)[C@H](C[N+](C)(C)CCCCCCCCCCCCCCCC)OC.[Br-].[Br-] [CATIONIC AMPHIPHILE],90,10,100,–,–
CCCCCCCCCCCCCCCC[N+](C)(C)CCOC.[Br-],100,100,100,80,50
CCCCCCCCCCCCCCCC[N+](C)(C)C[C@@H](OC)[C@@H](C[N+](C)(C)CCCCCCCCCCCCCCCC)OC.[Br-].[Br-] [CATIONIC AMPHIPHILE],–,–,100,–,–
CCCCCCCCCCCCCCCC[N+](C)(C)C[C@H](OC)[C@@H](C[N+](C)(C)CCCCCCCCCCCCCCCC)OC.[Br-].[Br-] [CATIONIC AMPHIPHILE],80,30,100,–,–
CCCCCCCCCCCCCCCC[N+](C)(C)CCCC[N+](C)(C)CCCCCCCCCCCCCCCC.[Br-].[Br-] [CATIONIC AMPHIPHILE],100,100,100,80,50

# From ChEMBL document CHEMBL1141152, “Efficient transfection of DNA by liposomes formulated with cationic gemini amphiphiles” (2005)
